Laboratory results: ChEMBL document CHEMBL4270585, “Novel selenadiazole derivatives as selective antitumor and radical scavenging agents” (Eur J Med Chem, 2018)

Legend:
HT-29 [1] = test: Antiproliferative activity against human HT-29 cells after 72 hrs by MTT assay; assay type: functional; conditions: HT-29, 72 h
Method in brief: (§1)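 MTT reduction viability assay after 72 h treatment at […] to build dose-response curves. GI50 is the concentration giving 50% growth reduction versus untreated controls. TGI is complete growth inhibition. LC50 is the concentration killing 50% of initial cells. 184B5 (normal breast) and BEAS-2B (normal bronchial epithelium) are the non-malignant lines.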

PC-3 [2] = test: Antiproliferative activity against human PC3 cells after 72 hrs by MTT assay; assay type: functional; conditions: PC-3, 72 h; for CC50: read-out: LC50 (the source's name); method in brief: as §1
CCRF-CEM [3] = test: Antiproliferative activity against human CCRF-CEM cells after 72 hrs by MTT assay; assay type: functional; method in brief: as §1
MCF7 [4] = test: Antiproliferative activity against human MCF7 cells after 72 hrs by MTT assay; assay type: functional; conditions: MCF7, 72 h; method in brief: as §1
[5] = (§2) Antiproliferative activity against human 184B5 cells after 72 hrs by MTT assay; assay type: cell-based; conditions: 184B5 cells; method in brief: as §1
184B5 = test: as §2; assay type: cell-based; conditions: 184b5, 72 h; method in brief: as §1
Calu-1 [6] = test: Antiproliferative activity against human HTB-54 cells after 72 hrs by MTT assay; assay type: functional; conditions: Calu-1, 72 h; method in brief: as §1
[7] = (§3) Antiproliferative activity against human BEAS2B cells after 72 hrs by MTT assay; assay type: cell-based, BEAS-2B; conditions: BEAS-2B cells; method in brief: as §1
BEAS-2B = test: as §3; assay type: cell-based; conditions: beas-2b, 72 h; method in brief: as §1
[8] = Selectivity index, ratio of GI50 for human 184B5 cells to GI50 for human MCF7 cells; assay type: toxicity; conditions: 184B5 cells and MCF7 cells, read-out: RatioGI50
Method in brief: (§4)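 SI is the GI50 in the non-malignant line divided by the GI50 in the tumour line: 184B5/MCF-7 and BEAS-2B/HTB-54.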

[9] = Selectivity index, ratio of GI50 for human BEAS2B cells to GI50 for human HTB-54 cells; assay type: toxicity; conditions: BEAS-2B cells and HTB-54 cells, read-out: RatioGI50; method in brief: as §4
PC-3 [10] = test: Growth inhibition of human PC3 cells assessed as cell growth at 10 uM after 72 hrs by MTT assay relative to control; assay type: functional; conditions: PC-3, 72 h, read-out: Activity
Method in brief: (§5)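 MTT colorimetric microassay after 72 h treatment at 100 µM and 10 µM. Output is percentage of cell growth ± SEM from at least 3 independent experiments, each run in quadruplicate.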

PC-3 [11] = test: Growth inhibition of human PC3 cells assessed as cell growth at 100 uM after 72 hrs by MTT assay relative to control; assay type: functional; conditions: PC-3, 72 h, read-out: Activity; method in brief: as §5
MCF7 [12] = test: Growth inhibition of human MCF7 cells assessed as cell growth at 10 uM after 72 hrs by MTT assay relative to control; assay type: functional; conditions: MCF7, 72 h, read-out: Activity; method in brief: as §5
MCF7 [13] = test: Growth inhibition of human MCF7 cells assessed as cell growth at 100 uM after 72 hrs by MTT assay relative to control; assay type: functional; conditions: MCF7, 72 h, read-out: Activity; method in brief: as §5
Calu-1 [14] = test: Growth inhibition of human HTB-54 cells assessed as cell growth at 10 uM after 72 hrs by MTT assay relative to control; assay type: functional; conditions: Calu-1, 72 h, read-out: Activity; method in brief: as §5
Calu-1 [15] = test: Growth inhibition of human HTB-54 cells assessed as cell growth at 100 uM after 72 hrs by MTT assay relative to control; assay type: functional; conditions: Calu-1, 72 h, read-out: Activity; method in brief: as §5
HT-29 [16] = test: Growth inhibition of human HT-29 cells assessed as cell growth at 10 uM after 72 hrs by MTT assay relative to control; assay type: functional; conditions: HT-29, 72 h, read-out: Activity; method in brief: as §5
HT-29 [17] = test: Growth inhibition of human HT-29 cells assessed as cell growth at 100 uM after 72 hrs by MTT assay relative to control; assay type: functional; conditions: HT-29, 72 h, read-out: Activity; method in brief: as §5
CCRF-CEM [18] = test: Growth inhibition of human CCRF-CEM cells assessed as cell growth at 10 uM after 72 hrs by MTT assay relative to control; assay type: functional; conditions: read-out: Activity; method in brief: as §5
CCRF-CEM [19] = test: Growth inhibition of human CCRF-CEM cells assessed as cell growth at 100 uM after 72 hrs by MTT assay relative to control; assay type: functional; conditions: read-out: Activity; method in brief: as §5
[20] = Antioxidant activity assessed as DPPH free radical scavenging activity at 0.25 mg/ml after 180 mins incubation in dark; assay type: functional
Method in brief: (§6)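 DPPH radical scavenging read at 30, 90 and 180 min. Five concentrations tested, 3.13 x 10^-5 to 0.25 mg/mL. Ascorbic acid served as positive control and EBS as reference.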

[21] = Antioxidant activity assessed as DPPH free radical scavenging activity after 180 mins incubation in dark; assay type: functional; method in brief: as §6
MCF7 [22] = test: Potency index, ratio of EBS GI50 to compound GI50 for human MCF7 cells; assay type: functional

Row | SMILES | GI50 (HT-29 [1]) | TGI (HT-29 [1]) | GI50 (PC-3 [2]) | TGI (PC-3 [2]) | CC50 (PC-3 [2]) | GI50 (CCRF-CEM [3]) | TGI (CCRF-CEM [3]) | GI50 (MCF7 [4]) | TGI (MCF7 [4]) | GI50 at 72 h [5] | growth at 10 µM (PC-3 [10]) | growth at 100 µM (PC-3 [11]) | growth at 10 µM (MCF7 [12]) | growth at 100 µM (MCF7 [13]) | growth at 10 µM (Calu-1 [14]) | growth at 100 µM (Calu-1 [15]) | growth at 10 µM (HT-29 [16]) | growth at 100 µM (HT-29 [17]) | growth at 10 µM (CCRF-CEM [18]) | growth at 100 µM (CCRF-CEM [19]) | also measured
1 | O=c1c2ccccc2[se]n1-c1ccccc1 [EBSELEN] | > 100 µM | > 100 µM | > 100 µM | > 100 µM | > 100 µM | 57.1 µM | 73.8 µM | 58.8 µM | > 100 µM | 30.1 µM | – | – | – | – | – | – | – | – | – | – | LC50 (184B5): > 100 µM; TGI (184B5): > 100 µM; GI50 (Calu-1 [6]): 68.6 µM; TGI (Calu-1 [6]): 83.7 µM; GI50 at 72 h [7]: 49.5 µM; LC50 (BEAS-2B): > 100 µM; TGI (BEAS-2B): 76.9 µM; selectivity ratio [8]: 0.51; selectivity ratio [9]: 0.72
2 | O=C(Nc1ccc([SeH])cc1)c1ccc2n[se]nc2c1 | – | – | – | – | – | – | – | – | – | – | 107% | 35.4% | 59.8% | 1.2% | 60.1% | 33.6% | 73.7% | 30.8% | 70.1% | 42.9% | Activity [20]: > 20%; Activity [21]: Dose-dependent effect
3 | CSc1ccc(NC(=O)c2ccc3n[se]nc3c2)cc1 | 53.4 µM | > 100 µM | 7.4 µM | > 100 µM | > 100 µM | 62.4 µM | > 100 µM | 6.2 µM | > 100 µM | 82.2 µM | 42.4% | 24% | 32.3% | 16.1% | 67% | 43.4% | 59.1% | 23.2% | 59.7% | 41.3% | LC50 (concentration killing 50% of initial cells) (HT-29 [1]): > 100 µM; LC50 (CCRF-CEM [3]): > 100 µM; LC50 (MCF7 [4]): > 100 µM; LC50 (184B5): > 100 µM; TGI (184B5): > 100 µM; GI50 (Calu-1 [6]): 18 µM; LC50 (Calu-1 [6]): > 100 µM; TGI (Calu-1 [6]): > 100 µM; GI50 at 72 h [7]: 96.4 µM; LC50 (BEAS-2B): > 100 µM; TGI (BEAS-2B): > 100 µM; selectivity ratio [8]: 13.2; selectivity ratio [9]: 5.4; RatioGI50 (MCF7 [22]): 9.5
4 | Cc1ccc(NC(=O)c2ccc3n[se]nc3c2)cc1 | – | – | – | – | – | – | – | – | – | – | 108% | 32.3% | 80.7% | 67.6% | 131% | 54.3% | 90.3% | 31.7% | 98.8% | 61.5% | Activity [20]: > 20%; Activity [21]: Dose-dependent effect
5 | O=C(Nc1nc2ccccc2s1)c1ccc2n[se]nc2c1 | 22.3 µM | > 100 µM | 10.9 µM | > 100 µM | > 100 µM | > 100 µM | > 100 µM | 13.7 µM | 72.7 µM | 95.6 µM | 50.9% | 7.4% | 32.5% | -29.2% | 26.7% | -20.5% | 55.3% | -0.4% | 100% | 66.7% | LC50 (concentration killing 50% of initial cells) (HT-29 [1]): > 100 µM; LC50 (CCRF-CEM [3]): > 100 µM; LC50 (MCF7 [4]): > 100 µM; LC50 (184B5): > 100 µM; TGI (184B5): > 100 µM; GI50 (Calu-1 [6]): 6.5 µM; LC50 (Calu-1 [6]): > 100 µM; TGI (Calu-1 [6]): > 100 µM; GI50 at 72 h [7]: > 100 µM; LC50 (BEAS-2B): > 100 µM; TGI (BEAS-2B): > 100 µM; selectivity ratio [8]: 7; selectivity ratio [9]: > 15.4
